Assay results reported in ChEMBL document CHEMBL1125131, “Long-acting dihydropyridine calcium antagonists. 4. Synthesis and structure-activity relationships for a series of basic and nonbasic derivatives of 2-[(2-aminoethoxy)methyl]-1,4-dihydropyridine calcium antagonists” (J Med Chem, 1990).

Tests used:
[1] = organism: Rattus norvegicus; assay: Concentration required to block [Ca2+] induced contraction of K+ depolarized rat aorta by 50%; type: functional
[2] = test system: Canis familiaris; assay: The compound was tested for % decrease in coronary vasodilator activity in anesthetized dogs following intravenous administration; type: functional, Canis lupus familiaris
How it was run: (§1)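 Anesthetized beagle dogs were catheterized to record blood pressure and left ventricular pressure and to give compound intravenously, as one single dose for duration of action. Coronary blood flow was measured by hydrogen clearance with platinum electrodes in the coronary sinus and femoral artery, and cardiac output by thermodilution. Coronary vascular resistance was derived from these measurements.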

[3] = organism: Canis familiaris; assay: Duration of time taken for the compound for % decrease in coronary vasodilator activity; type: functional, Canis lupus familiaris; how it was run: as §1
[4] = Selectivity index, inhibition of [Ca2+] induced contraction of K+ depolarized rat aorta (IC50) to inhibition of contraction of guinea pig heart (IC25); type: functional, Cavia porcellus
[5] = organism: Cavia porcellus; assay: Negative logarithm of the concentration required to depress contraction in the Langendorff perfused guinea pig heart by 25%; type: functional
[6] = test system: Canis familiaris; assay: Percent decrease in coronary vasodilator activity in anesthetized dogs following intravenous administration was determined; type: functional, Canis lupus familiaris; how it was run: as §1
[7] = organism: Canis familiaris; assay: Duration of time taken for percent decrease in coronary vasodilator activity; type: functional, Canis lupus familiaris; how it was run: as §1
[8] = Volume of distribution in dog after intravenous administration; type: ADME, organism-based, Canis lupus familiaris; conditions: in vivo, read-out: Volume of distribution
[9] = Plasma clearance in dogs after intravenous administration; type: ADME, organism-based, Canis lupus familiaris; conditions: dog
[10] = Plasma half-life in dog after intravenous administration; type: ADME, organism-based, Canis lupus familiaris

SMILES	IC50 [1] [nM]	Decrease [2] [%]	Duration of action [3] [min]	Selectivity index [4]	pIC25 [5]	Decrease [6] [%]	Duration of action [7] [min]	Vd [8] [L/kg]	clearance [9] [mL/min/kg]	half-life [10] [h]
CCOC(=O)CNC(=O)NCCOCC1=C(C(=O)OCC)C(c2ccccc2Cl)/C(=C(\O)OC)C(C)=N1 (stereo not given)	10	61	15	10	7	–	–	–	–	–
CCO/C(O)=C1\C(COCCNC(C)=O)=NC(C)=C(C(=O)OC)C1c1ccccc1Cl (stereo not given)	15.8	–	–	1.6	7.6	–	–	–	–	–
CCO/C(O)=C1\C(COCCNC(=O)NCCN)=NC(C)=C(C(=O)OC)C1c1ccccc1Cl.O=C(O)/C=C\C(=O)O (stereo not given)	50.1	–	–	1.6	7.1	–	–	–	–	–
CCO/C(O)=C1\C(COCCNC(=O)c2ccc(O)nc2)=NC(C)=C(C(=O)OC)C1c1ccccc1Cl (stereo not given)	6.31	–	–	16	7	–	–	–	–	–
CCO/C(O)=C1\C(COCCNC(=O)NC)=NC(C)=C(C(=O)OC)C1c1ccccc1Cl (stereo not given)	3.16	–	–	13	7.6	–	–	–	–	–
CCO/C(O)=C1\C(COCCN(C)/C(=N/C)NC#N)=NC(C)=C(C(=O)OC)C1c1ccccc1Cl (stereo not given)	25.1	–	–	10	6.6	–	–	–	–	–
CCO/C(O)=C1\C(COCCNC(=O)NCCN2CCNC2=O)=NC(C)=C(C(=O)OC)C1c1ccccc1Cl (stereo not given)	15.8	–	–	40	6.2	–	–	–	–	–
CCO/C(O)=C1\C(COCC/N=C(\NC#N)NCCN(C)C)=NC(C)=C(C(=O)OC)C1c1ccccc1Cl (stereo not given)	50.1	–	–	3	6.8	–	–	–	–	–
CCO/C(O)=C1\C(COCCNCC(=O)NCCOC)=NC(C)=C(C(=O)OC)C1c1ccccc1Cl (stereo not given)	5.01	–	–	6	7.5	–	–	–	–	–
COC(=O)C1=C(C)NC(C)=C(C(=O)OC)C1c1ccccc1[N+](=O)[O-] [NIFEDIPINE]	–	77	36	–	7.5	–	–	–	–	–
CCO/C(O)=C1\C(COCCN(C)C(=O)NC)=NC(C)=C(C(=O)OC)C1c1ccccc1Cl (stereo not given)	20	–	–	5	7	68	15	–	–	–
CCO/C(O)=C1\C(COCCNCC(=O)NCCN)=NC(C)=C(C(=O)OC)C1c1ccccc1Cl (stereo not given)	100	–	–	1	7	–	–	–	–	–
CCO/C(O)=C1\C(COCCNC(C)C(N)=O)=NC(C)=C(C(=O)OC)C1c1ccccc1Cl (stereo not given)	10	73	150	6	7.2	–	–	–	–	–
CCO/C(O)=C1\C(COCCN(C)S(N)(=O)=O)=NC(C)=C(C(=O)OC)C1c1ccccc1Cl (stereo not given)	25.1	–	–	8	6.7	–	–	–	–	–
CCO/C(O)=C1\C(COCCN(CC(N)=O)CC(N)=O)=NC(C)=C(C(=O)OC)C1c1ccccc1Cl (stereo not given)	63.1	–	–	16	6	–	–	–	–	–
CCO/C(O)=C1\C(COCCNC(=O)c2cccnc2)=NC(C)=C(C(=O)OC)C1c1ccccc1Cl (stereo not given)	15.8	–	–	1.6	7.6	–	–	–	–	–
CCO/C(O)=C1\C(COCCNS(N)(=O)=O)=NC(C)=C(C(=O)OC)C1c1ccccc1Cl (stereo not given)	7.94	–	–	10	7.1	–	–	–	–	–
CCO/C(O)=C1\C(COCCNC(C)(C)C(N)=O)=NC(C)=C(C(=O)OC)C1c1ccccc1Cl (stereo not given)	3.16	85	210	8	7.6	–	–	–	–	–
CCO/C(O)=C1\C(COCCNC(=O)NCC(N)=O)=NC(C)=C(C(=O)OC)C1c1ccccc1Cl (stereo not given)	20	–	–	20	6.4	–	–	–	–	–
CCO/C(O)=C1\C(COCCNC(=O)c2cnccn2)=NC(C)=C(C(=O)OC)C1c1ccccc1Cl (stereo not given)	39.8	–	–	0.8	7.5	–	–	–	–	–
CCO/C(O)=C1\C(COCCNC(=O)Nc2ccnc(O)n2)=NC(C)=C(C(=O)OC)C1c1ccccc1Cl (stereo not given)	158	–	–	0.1	7.7	–	–	–	–	–
CCO/C(O)=C1\C(COCC/N=C(/NC)NC#N)=NC(C)=C(C(=O)OC)C1c1ccccc1Cl (stereo not given)	6.31	–	–	5	7.5	–	–	–	–	–
CCO/C(O)=C1\C(COCCNCC(N)=O)=NC(C)=C(C(=O)OC)C1c1ccccc1Cl (stereo not given)	3.98	88	>300	20	7.1	–	–	3	7	4.7
CCO/C(O)=C1\C(COCCNCC(=O)NC)=NC(C)=C(C(=O)OC)C1c1ccccc1Cl (stereo not given)	25.1	–	–	5	6.9	–	–	–	–	–
